Results from ChEMBL document CHEMBL1122697, “Resolved 3-(3-hydroxyphenyl)-N-n-propylpiperidine and its analogues: central dopamine receptor activity” (1984).

Assays:
Rattus norvegicus [1] = species on record: Rattus norvegicus; assay: Half-maximal decrease of DOPA accumulation upon reserpine pretreatment in the corpus striatum of rat brain; assay type: functional
Rattus norvegicus [2] = assay: Motor activity with reserpine pretreatment at dose 14 umol/kg; assay type: functional
Rattus norvegicus [3] = assay: Motor activity with reserpine pretreatment at dose 7.0 umol/kg; assay type: functional
Summary of the method: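 Test drug dissolved in saline, given sc in the neck (n = 4). Rats placed singly in motility meter cages immediately after dosing. Motor activity recorded as accumulated counts over 0–30 min and compared with controls.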

Rattus norvegicus [4] = species on record: Rattus norvegicus; assay: Half-maximal decrease of DOPA accumulation upon reserpine pretreatment in the limbic system of rat brain; assay type: functional
Rattus norvegicus [5] = assay: Effect on DOPAC level in rat brain striatum regions at a dose of 27 uM/kg sc 60 min before death; assay type: functional, organism-based
Summary of the method: (§1)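 They were killed 60 min later. DOPAC and HVA were measured by HPLC in limbic and striatal brain portions. Values are percent of control means ± standard error of the mean.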

Rattus norvegicus [6] = assay: Effect on HVA level in rat brain striatum regions at a dose of 27 uM/kg sc 60 min before death; assay type: functional, organism-based; summary of the method: as §1
Rattus norvegicus [7] = assay: Motor activity with reserpine pretreatment at dose 53 uM/kg; assay type: functional
Rattus norvegicus [8] = assay: Half-maximal decrease of DOPA accumulation (no reserpine pretreatment) in the limbic system of rat brain at dose 3.9 uM/kg; assay type: functional; set-up: scale not given: the % may be the effect or the level left
Summary of the method: (§2)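 Male Sprague-Dawley rats (200-300 g), not pretreated, received the drug sc in the neck, dissolved in saline. NSD 1015 (100 mg/kg) followed 35 min later. Dopa accumulation was measured in limbic and striatal portions. […] Statistics by Student's t test.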

Rattus norvegicus [9] = species on record: Rattus norvegicus; assay: Low dose of compound giving significant reduction and increase in motor activity without pretreatment was determined; motor activity 53% of control was observed at the lowest dose; assay type: functional
Summary of the method: (§3)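 Non-pretreated male Sprague-Dawley rats received the compound sc in the neck (n = 4). They were placed singly in test cages and put into motility meters 5 min later. Motor activity was recorded over 5-35 min. The dose reported is the lowest giving a significant reduction or increase in activity, expressed as percent of controls.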

Rattus norvegicus [10] = assay: Effect on HVA level in rat brain limbic regions at a dose of 27 uM/kg sc 60 min before death; assay type: functional, organism-based; summary of the method: as §1
Rattus norvegicus [11] = assay: (§4) Effect on DOPAC level in limbic system of rat brain at a dose of 27 uM/kg sc 60 min before death; assay type: functional, organism-based
Summary of the method: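 Male Sprague-Dawley rats (200-300 g) got a single sc dose of 27 μmol/kg, dissolved in saline. They were killed 60 min later. DOPAC and HVA were measured by HPLC in limbic and striatal brain portions. Values are percent of control means ± standard error of the mean.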

Rattus norvegicus [12] = assay: Half-maximal decrease of DOPA accumulation (no reserpine pretreatment) in the striatum of rat brain at dose 0.98 uM/kg; assay type: functional; set-up: scale not given: the % may be the effect or the level left; summary of the method: as §2
Rattus norvegicus [13] = species on record: Rattus norvegicus; assay: Low dose of compound giving significant reduction and increase in motor activity without pretreatment was determined; motor activity 74% of control was observed at the lowest dose; assay type: functional; summary of the method: as §3
Rattus norvegicus [14] = assay: as §4; assay type: functional, organism-based; summary of the method: as §1; remark: listed apart in the source
Rattus norvegicus [15] = species on record: Rattus norvegicus; assay: […] without pretreatment was determined; motor activity 40% of control was observed at the highest dose; assay type: functional
Rattus norvegicus [16] = assay: Half-maximal decrease of DOPA accumulation (no reserpine pretreatment) in the limbic system of rat brain at dose 213 uM/kg; assay type: functional; set-up: scale not given: the % may be the effect or the level left; summary of the method: as §2
Rattus norvegicus [17] = assay: Motor activity with reserpine pretreatment at dose 213 uM/kg; assay type: functional
Rattus norvegicus [18] = assay: Half-maximal decrease of DOPA accumulation (no reserpine pretreatment) in the striatum of rat brain at dose 27 uM/kg; assay type: functional; set-up: scale not given: the % may be the effect or the level left; summary of the method: as §2
Rattus norvegicus [19] = species on record: Rattus norvegicus; assay: Low dose of compound giving significant reduction and increase in motor activity without pretreatment was determined; motor activity 75% of control was observed at the lowest dose; assay type: functional; summary of the method: as §3
Rattus norvegicus [20] = assay: Half-maximal decrease of DOPA accumulation (no reserpine pretreatment) in the limbic system of rat brain at dose 0.8 uM/kg; assay type: functional; set-up: scale not given: the % may be the effect or the level left; summary of the method: as §2
Rattus norvegicus [21] = species on record: Rattus norvegicus; assay: High dose of compound giving significant reduction and increase in motor activity without pretreatment was determined; motor activity 230% of control was observed at the highest dose; assay type: functional; summary of the method: as §3
Rattus norvegicus [22] = assay: Half-maximal decrease of DOPA accumulation (no reserpine pretreatment) in the striatum of rat brain at dose 0.8 uM/kg; assay type: functional; set-up: scale not given: the % may be the effect or the level left; summary of the method: as §2
Rattus norvegicus [23] = assay: Motor activity with reserpine pretreatment at dose 13 uM/kg; assay type: functional
Rattus norvegicus [24] = assay: Half-maximal decrease of DOPA accumulation (no reserpine pretreatment) in the limbic system of rat brain at dose 0.98 uM/kg; assay type: functional; set-up: scale not given: the % may be the effect or the level left; summary of the method: as §2
Rattus norvegicus [25] = species on record: Rattus norvegicus; assay: Low dose of compound giving significant reduction and increase in motor activity without pretreatment was determined; motor activity 41% of control was observed at the lowest dose; assay type: functional; summary of the method: as §3
Rattus norvegicus [26] = species on record: Rattus norvegicus; assay: […] without pretreatment was determined; motor activity 137% of control was observed at the highest dose; assay type: functional
Rattus norvegicus [27] = assay: Motor activity with reserpine pretreatment at dose 3.3 uM/kg; assay type: functional
Rattus norvegicus [28] = assay: Half-maximal decrease of DOPA accumulation (no reserpine pretreatment) in the striatum of rat brain at dose 0.24 uM/kg; assay type: functional; set-up: scale not given: the % may be the effect or the level left; summary of the method: as §2
Rattus norvegicus [29] = assay: Half-maximal decrease of DOPA accumulation (no reserpine pretreatment) in the striatum of rat brain at dose 227 uM/kg; assay type: functional; set-up: scale not given: the % may be the effect or the level left; summary of the method: as §2
Rattus norvegicus [30] = assay: Half-maximal decrease of DOPA accumulation (no reserpine pretreatment) in the limbic system of rat brain at dose 227 uM/kg; assay type: functional; set-up: scale not given: the % may be the effect or the level left; summary of the method: as §2
Rattus norvegicus [31] = assay: Motor activity with reserpine pretreatment at dose 100 uM/kg; assay type: functional
Rattus norvegicus [32] = species on record: Rattus norvegicus; assay: Low dose of compound giving significant reduction and increase in motor activity without pretreatment was determined; motor activity 58% of control was observed at the lowest dose; assay type: functional; summary of the method: as §3
Rattus norvegicus [33] = species on record: Rattus norvegicus; assay: High dose of compound giving significant reduction and increase in motor activity without pretreatment was determined; motor activity 92% of control was observed at the highest dose; assay type: functional; summary of the method: as §3
Rattus norvegicus [34] = assay: Half-maximal decrease of DOPA accumulation (no reserpine pretreatment) in the striatum of rat brain at dose 3.7 uM/kg; assay type: functional; set-up: scale not given: the % may be the effect or the level left; summary of the method: as §2
Rattus norvegicus [35] = assay: Half-maximal decrease of DOPA accumulation (no reserpine pretreatment) in the limbic system of rat brain at dose 3.7 uM/kg; assay type: functional; set-up: scale not given: the % may be the effect or the level left; summary of the method: as §2
Rattus norvegicus [36] = species on record: Rattus norvegicus; assay: High dose of compound giving significant reduction and increase in motor activity without pretreatment was determined; motor activity 55% of control was observed at the highest dose; assay type: functional; summary of the method: as §3
Rattus norvegicus [37] = assay: Reduction of DOPA accumulation upon reserpine pretreatment in the corpus striatum of rat brain at a dose of 100 umol/kg; assay type: functional
Summary of the method: (§5)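 Test drug dissolved in saline, injected sc in the neck. 30 min later, NSD 1015 100 mg/kg given. Dopa measured in brain portions (limbic, striatal) and expressed as percent reduction from control levels. Student's t test used for statistics.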

Rattus norvegicus [38] = assay: Reduction of DOPA accumulation upon reserpine pretreatment in the limbic system of rat brain at a dose of 100 umol/kg; assay type: functional; summary of the method: as §5
Rattus norvegicus [39] = assay: Motor activity with reserpine pretreatment at dose 265 umol/kg; assay type: functional
Rattus norvegicus [40] = assay: Half-maximal decrease of DOPA accumulation (no reserpine pretreatment) in the limbic system of rat brain at dose 0.83 uM/kg; assay type: functional; set-up: scale not given: the % may be the effect or the level left; summary of the method: as §2
Rattus norvegicus [41] = species on record: Rattus norvegicus; assay: Low dose of compound giving significant reduction and increase in motor activity without pretreatment was determined; motor activity 32% of control was observed at the lowest dose; assay type: functional; summary of the method: as §3
Rattus norvegicus [42] = assay: Motor activity with reserpine pretreatment at dose 133 umol/kg; assay type: functional

Oc1cccc([C@H]2CCCN(CCc3ccccc3)C2)c1
ED50 (Rattus norvegicus [1]): 6.9 µmol/kg | Accumulated counts (Rattus norvegicus [2]): 26

Oc1cccc([C@@H]2CCCN(CCc3ccccc3)C2)c1
Accumulated counts (Rattus norvegicus [3]): 71 | ED50 (Rattus norvegicus [1]): 0.13 µmol/kg

CN1CCc2cccc3c2[C@H]1Cc1ccc(O)c(O)c1-3 [APOMORPHINE]
ED50 (Rattus norvegicus [1]): 0.22 µmol/kg | ED50 (Rattus norvegicus [4]): 0.19 µmol/kg

CC(C)N1CCC[C@H](c2cccc(O)c2)C1
ED50 (Rattus norvegicus [1]): 13 µmol/kg | Level (Rattus norvegicus [5]): 74 | Level (Rattus norvegicus [6]): 89 | Accumulated counts (Rattus norvegicus [7]): 49 | Control (Rattus norvegicus [8]): 77% | Dose (Rattus norvegicus [9]): 0.2 µM/kg | Level (Rattus norvegicus [10]): 80 | Level (Rattus norvegicus [11]): 70 | Control (Rattus norvegicus [12]): 85%

CCCN1CCC[C@@H](c2cccc(O)c2)C1 [PRECLAMOL]
ED50 (Rattus norvegicus [1]): 1.7 µmol/kg | Level (Rattus norvegicus [5]): 145 | Level (Rattus norvegicus [6]): 162 | Dose (Rattus norvegicus [13]): 0.8 µM/kg | Level (Rattus norvegicus [14]): 114 | Dose (Rattus norvegicus [15]): 213 µM/kg | Level (Rattus norvegicus [10]): 100 | Control (Rattus norvegicus [16]): 95% | Accumulated counts (Rattus norvegicus [17]): 12 | Control (Rattus norvegicus [18]): 147%

CCCN1CCC[C@H](c2cccc(O)c2)C1
Dose (Rattus norvegicus [19]): 1.6 µM/kg | ED50 (Rattus norvegicus [1]): 1.3 µmol/kg | Level (Rattus norvegicus [5]): 63 | Level (Rattus norvegicus [6]): 45 | Control (Rattus norvegicus [20]): 86% | Level (Rattus norvegicus [10]): 52 | Dose (Rattus norvegicus [21]): 213 µM/kg | Level (Rattus norvegicus [11]): 59 | Control (Rattus norvegicus [22]): 81% | Accumulated counts (Rattus norvegicus [23]): 78

CC(C)N1CCC[C@@H](c2cccc(O)c2)C1
Control (Rattus norvegicus [24]): 74% | ED50 (Rattus norvegicus [1]): 0.45 µmol/kg | Level (Rattus norvegicus [5]): 81 | Level (Rattus norvegicus [6]): 68 | Dose (Rattus norvegicus [25]): 0.2 µM/kg | Dose (Rattus norvegicus [26]): 13 µM/kg | Level (Rattus norvegicus [14]): 60 | Accumulated counts (Rattus norvegicus [27]): 38 | Level (Rattus norvegicus [10]): 51 | Control (Rattus norvegicus [28]): 76%

CN1CCC[C@@H](c2cccc(O)c2)C1
ED50 (Rattus norvegicus [1]): 10 µmol/kg | Control (Rattus norvegicus [29]): 51% | Control (Rattus norvegicus [30]): 48% | Accumulated counts (Rattus norvegicus [31]): 36 | Dose (Rattus norvegicus [15]): 227 µM/kg

CCCCN1CCC[C@H](c2cccc(O)c2)C1
Dose (Rattus norvegicus [32]): 3.7 µM/kg | ED50 (Rattus norvegicus [1]): 2.2 µmol/kg | Level (Rattus norvegicus [5]): 58 | Level (Rattus norvegicus [6]): 52 | Dose (Rattus norvegicus [33]): 53 µM/kg | Accumulated counts (Rattus norvegicus [7]): 180 | Control (Rattus norvegicus [34]): 76% | Level (Rattus norvegicus [14]): 55 | Level (Rattus norvegicus [10]): 52 | Control (Rattus norvegicus [35]): 72% | ED50 (Rattus norvegicus [4]): 2.3 µmol/kg

Oc1cccc([C@@H]2CCCNC2)c1
Control (Rattus norvegicus [29]): 44% | Dose (Rattus norvegicus [36]): 227 µM/kg | Reduction (Rattus norvegicus [37]): 26% | Control (Rattus norvegicus [30]): 50% | Reduction (Rattus norvegicus [38]): 19%

Oc1cccc([C@H]2CCCNC2)c1
ED50 (Rattus norvegicus [1]): 14 µmol/kg | Accumulated counts (Rattus norvegicus [39]): 47

CCCCN1CCC[C@@H](c2cccc(O)c2)C1
ED50 (Rattus norvegicus [1]): 0.77 µmol/kg | Level (Rattus norvegicus [5]): 118 | Level (Rattus norvegicus [6]): 142 | Accumulated counts (Rattus norvegicus [7]): 63 | Control (Rattus norvegicus [40]): 84% | Level (Rattus norvegicus [14]): 91 | Level (Rattus norvegicus [10]): 103 | Dose (Rattus norvegicus [41]): 3.7 µM/kg

CN1CCC[C@H](c2cccc(O)c2)C1
ED50 (Rattus norvegicus [1]): 2.9 µmol/kg | Accumulated counts (Rattus norvegicus [42]): 88
